An excerpt weighted towards active compounds, which were near 5% of everything screened.
Mdm2 MdmX PPI – inhibitors of human Mdm2-MdmX association, primary screen, cell-based, luminescence, split luciferase, SaOS-2, uHTS; SaOS-2 split-luciferase Mdm2/MdmX complementation; inhibition, % at 8 µM; 330,000 tested, 3% active; AID 485346, 2010;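 active means inhibition of at least 50% at 8 µM in the primary screen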
Target sequence (O15151 whole entry, looked up): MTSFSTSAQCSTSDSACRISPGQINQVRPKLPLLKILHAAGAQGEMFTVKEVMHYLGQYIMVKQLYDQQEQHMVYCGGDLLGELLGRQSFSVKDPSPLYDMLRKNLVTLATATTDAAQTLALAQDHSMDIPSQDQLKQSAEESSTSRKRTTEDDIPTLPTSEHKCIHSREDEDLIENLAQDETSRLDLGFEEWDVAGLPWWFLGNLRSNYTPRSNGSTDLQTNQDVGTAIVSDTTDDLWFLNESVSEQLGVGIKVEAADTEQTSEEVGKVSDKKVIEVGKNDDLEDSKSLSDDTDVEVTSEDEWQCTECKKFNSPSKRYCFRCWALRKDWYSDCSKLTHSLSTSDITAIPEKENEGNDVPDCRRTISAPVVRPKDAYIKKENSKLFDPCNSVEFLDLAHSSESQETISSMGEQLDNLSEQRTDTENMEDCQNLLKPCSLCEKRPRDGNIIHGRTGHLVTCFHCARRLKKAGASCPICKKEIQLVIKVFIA
Target sequence (Q00987 whole entry, looked up): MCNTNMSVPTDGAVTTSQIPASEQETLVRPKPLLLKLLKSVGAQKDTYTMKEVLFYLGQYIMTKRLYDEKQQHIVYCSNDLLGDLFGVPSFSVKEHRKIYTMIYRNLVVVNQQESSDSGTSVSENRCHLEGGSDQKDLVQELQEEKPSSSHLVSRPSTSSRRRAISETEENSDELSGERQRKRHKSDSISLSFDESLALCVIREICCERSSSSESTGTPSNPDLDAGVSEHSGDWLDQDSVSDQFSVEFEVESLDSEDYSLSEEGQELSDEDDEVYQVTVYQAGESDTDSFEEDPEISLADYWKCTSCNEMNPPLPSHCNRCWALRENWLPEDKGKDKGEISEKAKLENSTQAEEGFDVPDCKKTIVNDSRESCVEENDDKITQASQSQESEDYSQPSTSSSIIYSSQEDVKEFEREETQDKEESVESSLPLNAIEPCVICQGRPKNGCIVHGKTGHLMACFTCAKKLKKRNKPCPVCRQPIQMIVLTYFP
CSC inhib – cancer stem cell viability inhibitors, primary screen, luminescence; inhibition, % at 7.5 µM; cancer stem cell-like cells viability; 300,000 tested, 1.1% active; in the data active means inhibition above about 75%; tested in HMLE shEcad cells
CHOP UPR activ – activators of apoptotic CHOP UPR arm, primary screen, cell-based, CHO-CHOP luciferase reporter, luminescence, uHTS; AID 449763, 2010; activation, % at 10 µM; 330,000 tested, 0.34% active; UPR activation; percent of tunicamycin response over DMSO baseline;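 active means at 10 µM dose, activation of 40% or more, normalized to positive control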
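System: CHO CHOP reporter cells. Amount: 500 cells per well. Buffer or medium: F12 medium, 10% FBS. Compound dosing: one dose, 10 µM in 0.5% DMSO. Incubation: 6 h compound exposure at 37 °C after overnight seeding. Technique: Steady-Glo luciferase luminescence. Benchmarks: tunicamycin and DMSO controls.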
Beta cell apopt – inhibitors of cytokine-induced beta cell apoptosis, primary screen, luminescence; INS-1E cytokine-induced death, ATP luminescence, 48 h; percent of positive-control rescue, neutral wells zero; protection from apoptosis, % (no concentration beside the values); 300,000 tested, 0.8% active; AID 435005, 2010;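 active means Every replicate reaches about 75%, or at least half do and their mean reaches it too, limit read from the data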;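 further: higher means more ATP so stronger rescue from cytokine killing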
T cruzi repl – inhibitors of intracellular T. cruzi growth, primary screen, luminescence, NIH3T3 host cells; inhibition, % (concentration not given with the values); T. cruzi beta-gal in NIH3T3, 90 h; 300,000 tested, 1.4% active;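 active means mean inhibition across valid replicates above about 55%, limit read from the data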;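 further: signal also drops with host cell toxicity which is not excluded here; higher percent means less beta-gal luminescence so fewer parasites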
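Assay system: NIH/3T3 host cells with β-galactosidase reporter T. cruzi; input: 5,000 host fibroblasts per well; compound: single 50 nL compound addition per well in DMSO; timing: ≥90 h infection period, 3 h prior cell attachment; measured by: GalScreen β-gal luminescence, detergent lysis, 60 min; evaluation: percent inhibition of parasite-derived β-gal signal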
XBP1 UPR activ – activators of adaptive XBP1 UPR arm, primary screen, cell-based, CHO-XBP1 luciferase reporter, luminescence, uHTS; IRE1-XBP1 UPR activation; percent of tunicamycin response, DMSO as zero; 330,000 tested, 0.33% active; activation, % at 20 µM;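 active means versus positive control, 20 µM dose yields 30% or more activation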
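Material: CHO-XBP1 cells stably carrying IRE1-XBP1-driven luciferase reporter / Amount: 1000 cells per well / Compound: 20 µM, 1% DMSO / Times: 6 h treatment, 37 °C / Detection: luciferase luminescence / Measure: % activation of reporter signal versus tunicamycin and DMSO controls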
Mdm2-MdmX conf – Mdm2-MdmX complex disruptors, retested hits, confirmation, luminescence, single concentration; shares compounds with Mdm2 MdmX PPI; Mdm2-MdmX binding, luminescent assay; inhibition, % at 8 µM; 10,000 tested, 55% active; in the data active means inhibition above about 40%
Full FLuc ctr – full-length luciferase signal inhibition, confirmation, counter-screen for Mdm2/MdmX interaction inhibitor project, cell-based, single concentration, SaOS-2 | shares compounds with Mdm2 MdmX PPI | SaOS-2 full-length luciferase counterscreen, luminescence | inhibition, % at 8 µM | 6,200 tested, 77% active | AID 504607, 2011;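 active means mean inhibition at 8 µM reaching about 37%, which flags the compound as non-specific, limit read from the data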;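 further: p53-null SaOS-2 cells with luciferase driven by a doxycycline-inducible promoter; compound on cells about two nights before reading with doxycycline added after day one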
Hits are given with their value.

`CN(C)CCN(C(=O)c1ccc2ccccc2c1)c1nc2c(F)cc(F)cc2s1` gave Mdm2 MdmX PPI inactive, CSC inhib inactive, CHOP UPR activ inactive, Beta cell apopt inactive, T cruzi repl inactive and XBP1 UPR activ inactive.
Screening Cc1ccc(SCC(=O)N2CC(C)OC(C)C2)cc1 (stereo not drawn) returned Mdm2 MdmX PPI inactive, CSC inhib inactive, CHOP UPR activ inactive, Beta cell apopt inactive, T cruzi repl inactive and XBP1 UPR activ inactive.
Cc1ccc(C(=O)c2oc3ccc(Cl)cc3c2NC(=O)CN2CCN(C)CC2)cc1 was read as Mdm2 MdmX PPI 81.7, CSC inhib inactive, CHOP UPR activ inactive, Beta cell apopt inactive, T cruzi repl inactive, XBP1 UPR activ inactive, Mdm2-MdmX conf inactive and Full FLuc ctr 68.2.
Screening Cc1ccc(NC(=O)CCN2CC(C)OC(C)C2)cc1C (stereo not drawn) returned Mdm2 MdmX PPI inactive, CSC inhib inactive, CHOP UPR activ inactive, Beta cell apopt inactive, T cruzi repl inactive and XBP1 UPR activ inactive.
`CN(C)CCN(C(=O)/C=C/c1cccs1)c1nc2c(F)cc(F)cc2s1` gave Mdm2 MdmX PPI 69.4, CSC inhib inactive, CHOP UPR activ inactive, Beta cell apopt inactive, T cruzi repl inactive, XBP1 UPR activ inactive, Mdm2-MdmX conf 41.9 and Full FLuc ctr inactive.
`Cc1nc(N2CCCCC2)sc1C(=O)c1ccc(Cl)c([N+](=O)[O-])c1` gave Mdm2 MdmX PPI 68.8, CSC inhib inactive, CHOP UPR activ inactive, Beta cell apopt inactive, T cruzi repl inactive, XBP1 UPR activ inactive and Mdm2-MdmX conf inactive.
`Cc1ccc(/C(N)=N/OC(=O)c2ccc(Cl)cc2Cl)cc1` gave Mdm2 MdmX PPI inactive, CSC inhib inactive, CHOP UPR activ inactive, Beta cell apopt inactive, T cruzi repl inactive and XBP1 UPR activ inactive.
`CCCOc1cccc(C(=O)Nc2ccc3c(c2)OCCO3)c1` gave Mdm2 MdmX PPI inactive, CSC inhib inactive, CHOP UPR activ inactive, T cruzi repl inconclusive and XBP1 UPR activ inactive.
COC(=O)Nc1ccc(S(=O)(=O)N2CCCc3ccccc32)cc1 was read as Mdm2 MdmX PPI 54.7, CSC inhib 80.1, CHOP UPR activ inactive, Beta cell apopt inactive, T cruzi repl inactive, XBP1 UPR activ inactive, Mdm2-MdmX conf 48.8 and Full FLuc ctr 56.0.
COC(=O)C1=C(C)N(Cc2ccccc2)C(=NCCc2c[nH]c3ccccc23)N[C@H]1c1cccc(F)c1 was read as Mdm2 MdmX PPI 98, CSC inhib 123, CHOP UPR activ inactive, Beta cell apopt inactive, XBP1 UPR activ inactive, Mdm2-MdmX conf 51 and Full FLuc ctr 56.
Cc1ccc(N(CCC#N)C(=O)CCl)cc1C was read as Mdm2 MdmX PPI 100.3, CSC inhib inactive, CHOP UPR activ inactive, Beta cell apopt inactive, T cruzi repl 58.9, XBP1 UPR activ inactive, Mdm2-MdmX conf 100.2 and Full FLuc ctr 57.0.
`Cc1ccc2c(c1)c1c(n2CC(O)Cn2c(C)nc3ccccc32)/C(=N\O)CCC1` (stereo not drawn) gave Mdm2 MdmX PPI 60, CSC inhib inactive, CHOP UPR activ inactive, Beta cell apopt inactive, T cruzi repl inactive, XBP1 UPR activ inactive and Mdm2-MdmX conf inactive.
For O=C(Nc1ccc(F)cc1)Nc1sccc1-c1nc2ccccc2s1 the results were Mdm2 MdmX PPI 68.2, CSC inhib inactive, CHOP UPR activ inactive, Beta cell apopt inactive, T cruzi repl inactive, XBP1 UPR activ inactive, Mdm2-MdmX conf inactive and Full FLuc ctr 68.6.
`COc1ccccc1OCC(=O)NNC(=O)C1CCN(c2ncnc3sc(C)c(C)c23)CC1` gave Mdm2 MdmX PPI inactive, CHOP UPR activ inactive, Beta cell apopt inactive and XBP1 UPR activ inactive.
For COC(=O)c1ccc2c(=O)n(CC3CCCO3)c(SCC(=O)Nc3ccccc3OC)nc2c1 (stereo not drawn) the results were Mdm2 MdmX PPI inactive, CSC inhib inactive, CHOP UPR activ inactive, T cruzi repl inactive and XBP1 UPR activ inactive.
COc1ccc(-c2csc(NC(=O)c3ccccc3NS(=O)(=O)c3ccc(C)cc3)n2)cc1 was read as Mdm2 MdmX PPI 83, CSC inhib inactive, CHOP UPR activ inactive, Beta cell apopt inactive, T cruzi repl inactive, XBP1 UPR activ inactive, Mdm2-MdmX conf 65 and Full FLuc ctr 54.
`O=C(CCS(=O)(=O)c1ccccc1)Nc1nc(-c2ccc(F)cc2)cs1` gave Mdm2 MdmX PPI 60, CSC inhib inconclusive, CHOP UPR activ inactive, Beta cell apopt inactive, T cruzi repl inactive, XBP1 UPR activ inactive, Mdm2-MdmX conf 43 and Full FLuc ctr 53.
Screening O=S(=O)(/N=C(/Nc1cccnc1Cl)c1ccccc1)c1ccccc1 returned Mdm2 MdmX PPI inactive, CSC inhib inactive, CHOP UPR activ inactive, Beta cell apopt inactive and XBP1 UPR activ inactive.
Screening COc1ccc(NC(=O)C2=CC(c3cccs3)=NS(=O)(=O)N2C)cc1 returned Mdm2 MdmX PPI 55, CHOP UPR activ inactive, Beta cell apopt inactive, T cruzi repl inactive, XBP1 UPR activ inactive and Mdm2-MdmX conf inactive.
Screening O=c1[nH]cnc2c1sc1nc(C(F)F)cc(-c3ccccc3)c12 returned Mdm2 MdmX PPI 52.9, CSC inhib inactive, CHOP UPR activ inactive, Beta cell apopt inactive, XBP1 UPR activ inactive and Mdm2-MdmX conf inactive.
For O=C(c1ccco1)N1CCN(C(=O)N2c3ccccc3Sc3ccccc32)CC1 the results were Mdm2 MdmX PPI 52, CSC inhib inactive, CHOP UPR activ inactive, Beta cell apopt inactive, T cruzi repl inactive, XBP1 UPR activ inactive, Mdm2-MdmX conf 63 and Full FLuc ctr 92.

Screening results: PubChem BioAssay, several laboratories
